Laboratory results from ChEMBL document CHEMBL1124947, “Cationic antiprotozoal drugs. Trypanocidal activity of 2-(4'-formylphenyl)imidazo[1,2-a]pyridinium guanylhydrazones and related derivatives of quaternary heteroaromatic compounds” (J Med Chem, 1990).

Legend:
Format in all cases: functional
Mus musculus [1] = test: Trypanocidal Activity at I.C.E. value 0.69 when administered subcutaneously.
How it was run: (§1)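 Mice, in groups of five per dose, were given a standard inoculum of blood-stage T. rhodesiense that is lethal to all untreated controls, then dosed subcutaneously. Usually 11 dose levels were used (2^n × 0.42 mg/kg).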

Mus musculus [2] = test: Trypanocidal Activity at I.C.E. value 0.35 when administered perorally.
Mus musculus [3] = test: Trypanocidal Activity at I.C.E. value 0.45 when administered subcutaneously.
How it was run: (§2)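 Blood-stage T. rhodesiense infection came from a standard inoculum lethal to all untreated mice. Drug was given by subcutaneous injection to groups of five mice. Survival beyond 30 days counted as cure. […] Sub-curative doses scored 0, and data were normalized at each dose.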

Mus musculus [4] = test: Trypanocidal Activity at I.C.E. value 0.58 when administered subcutaneously.; how it was run: as §1
Mus musculus [5] = test: Trypanocidal Activity at I.C.E. value 0.21 when administered subcutaneously.
Mus musculus [6] = test: Trypanocidal Activity at I.C.E. value 0.64 when administered subcutaneously.; how it was run: as §1
Mus musculus [7] = test: Trypanocidal Activity at I.C.E. value 0.37 when administered subcutaneously.; how it was run: as §2
Mus musculus [8] = test: Trypanocidal Activity at I.C.E. value 0.67 when administered subcutaneously.; how it was run: as §1
[9] = tested on: Trypanosoma brucei rhodesiense; test: In Vitro measurement of inhibition of leucine uptake in cell culture of Trypanosoma rhodesiense; details: read-out: ID50 (the source's name)
How it was run: (§3)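 Trypanosomes harvested from infected rats, cultured 3 h with several concentrations of drug, usually 0.1–100 µg/mL. Radiolabeled L-leucine uptake measured. ID50 is the concentration in µg/mL giving 50% inhibition of incorporation.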

[10] = tested on: Trypanosoma brucei rhodesiense; test: In Vitro measurement of inhibition of thymidine uptake in cell culture of Trypanosoma rhodesiense; details: read-out: ID50 (the source's name)
How it was run: (§4)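 Parasites harvested from infected rats and incubated 3 h across a drug concentration series, usually 0.1–100 µg/mL. Incorporation of radiolabeled thymidine measured. ID50 is the concentration (µg/mL) producing 50% inhibition.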

Mus musculus [11] = test: Trypanocidal Activity at I.C.E. value 0.48 when administered perorally.
Mus musculus [12] = test: Trypanocidal Activity at I.C.E. value 0.31 when administered subcutaneously.; how it was run: as §2
Mus musculus [13] = test: Trypanocidal Activity at I.C.E. value 0.43 when administered subcutaneously.; how it was run: as §2
Mus musculus [14] = test: Trypanocidal Activity at I.C.E. value 0.18 when administered subcutaneously.
Mus musculus [15] = test: Trypanocidal Activity at I.C.E. value 0.63 when administered subcutaneously.; how it was run: as §1
[16] = tested on: Trypanosoma brucei rhodesiense; test: In Vitro measurement of inhibition of thymidine uptake in cell culture of Trypanosoma rhodesiense.; details: read-out: ID50 (the source's name); how it was run: as §4
Mus musculus [17] = test: Trypanocidal Activity at I.C.E. value 0.45 when administered perorally.
[18] = tested on: Trypanosoma brucei rhodesiense; test: In Vitro measurement of inhibition of leucine uptake in cell culture of Trypanosoma rhodesiense.; details: read-out: ID50 (the source's name); how it was run: as §3
Mus musculus [19] = test: Trypanocidal Activity at I.C.E. value 0.30 when administered subcutaneously.; how it was run: as §2
Mus musculus [20] = test: Trypanocidal Activity at I.C.E. value 0.10 when administered perorally.
Mus musculus [21] = test: Trypanocidal Activity at I.C.E. value 0.19 when administered subcutaneously.
Mus musculus [22] = test: Trypanocidal Activity at I.C.E. value 0.59 when administered subcutaneously.; how it was run: as §1
Mus musculus [23] = test: Trypanocidal Activity at I.C.E. value 0.33 when administered subcutaneously.; how it was run: as §2
Mus musculus [24] = test: Trypanocidal Activity at I.C.E. value 0.24 when administered subcutaneously.; how it was run: as §2
Mus musculus [25] = test: Trypanocidal Activity at I.C.E. value 0.39 when administered subcutaneously.; how it was run: as §2
[26] = tested on: Trypanosoma brucei rhodesiense; test: In Vitro measurement of inhibition of Leucine uptake in cell culture of Trypanosoma rhodesiense.; details: read-out: ID50 (the source's name); how it was run: as §3

For Br.CCSc1ccc2n(c1)cc(-c1ccc(/C=N/NC3=NCCN3)cc1)[n+]2C.[Br-], the CD50 (Mus musculus [1]) was 3.3 mg/kg.

Molecule Br.C/N=C(\NC)N/N=C/c1ccc(OCc2cn3ccccc3[n+]2C)cc1.[Br-] has a CD50 (Mus musculus [2]) of 53 mg/kg and a CD50 (Mus musculus [3]) of 0.8 mg/kg.

Br.C/N=C(/NC)N/N=C/c1ccc(-c2cn3ccc(C)cc3[n+]2C)cc1.[Br-] was tested, and the CD50 (Mus musculus [4]) was 0.4 mg/kg.

In the case of Br.CN1CCN(C(=N)N/N=C/c2ccc(-c3cn4ccccc4[n+]3C)cc2)CC1.[Br-], the CD50 (Mus musculus [5]) was 3.3 mg/kg.

Br.Cc1cccc2n1cc(COc1ccc(/C=N/NC3=NCCN3)cc1)[n+]2C.[Br-] gave a CD50 (Mus musculus [6]) of 0.8 mg/kg.

With Br.Cc1ccc2n(c1)cc(-c1ccc(/C=N/NC(=N)NN3CCOCC3)cc1)[n+]2C.[Br-] the CD50 (Mus musculus [7]) was 3.3 mg/kg.

In the case of C/N=C(\NC)N/N=C/c1ccc(-c2cn3ccccc3[n+]2C)cc1.I.[I-], the CD50 (Mus musculus [4]) was 0.2 mg/kg.

Br.Cn1c(COc2ccc(/C=N/NC(=N)N)cc2)[n+](C)c2ccccc21.[Br-] showed a CD50 (Mus musculus [8]) of 0.4 mg/kg, an IC50 [9] of 6.1 µg/mL and an IC50 [10] of 1.9 µg/mL. For the same molecule, the CD50 (Mus musculus [11]) was 13 mg/kg.

With C[n+]1c(/C=C/c2ccc(/C=N/NC(=O)c3ccc(N)cc3)cc2)cn2ccccc21.Cc1ccc(S(=O)(=O)[O-])cc1 the CD50 (Mus musculus [4]) was 6.6 mg/kg.

Br.Cn1cc[n+](C)c1COc1ccc(/C=N/NC2=NCCN2)cc1.[Br-] gave a CD50 (Mus musculus [7]) of 3.3 mg/kg.

With C[n+]1c(-c2ccc(/C=N/Nc3nccs3)cc2)cn2ccsc21.[Br-] the CD50 (Mus musculus [12]) was 26 mg/kg.

Work on Cc1ccc(S(=O)(=O)[O-])cc1.Cn1c(COc2ccc(/C=N/NC(=O)c3ccc(N)cc3)cc2)[n+](C)c2ccccc21 yielded a CD50 (Mus musculus [7]) of 6.6 mg/kg.

C[n+]1c(-c2ccc(/C=N/Nc3nc(N)nc(N)n3)cc2)cn2ccccc21.Cc1ccc(S(=O)(=O)[O-])cc1 was tested, and the CD50 (Mus musculus [13]) was 6.6 mg/kg.

Molecule C[n+]1c(-c2ccc(/C=N/Nc3ccccn3)cc2)cn2ccccc21.Cc1ccc(S(=O)(=O)[O-])cc1 has a CD50 (Mus musculus [14]) of 212 mg/kg.

Br.CCCNC(=N)N/N=C/c1ccc(-c2cn3ccc(C)cc3[n+]2C)cc1.[Br-] gave a CD50 (Mus musculus [15]) of 0.2 mg/kg, an IC50 [16] of 1.9 µg/mL and a CD50 (Mus musculus [17]) of 26 mg/kg. For the same molecule, the IC50 [18] was 4.6 µg/mL.

Br.CC/N=C(\NCC)N/N=C/c1ccc(OCc2n(C)cc[n+]2C)cc1.[Br-] showed a CD50 (Mus musculus [19]) of 13 mg/kg.

In the case of Br.Cn1c[n+](Cc2ccc(/C=N/NC3=NCCN3)cc2)c2ccccc21.[Br-], the CD50 (Mus musculus [20]) was 424 mg/kg, the IC50 [9] was greater than 10 µg/mL and the IC50 [10] was 11.1 µg/mL. The CD50 (Mus musculus [21]) was 3.3 mg/kg.

Molecule C[n+]1c(-c2ccc(/C=N/NC3N=NC(=S)N3N)cc2)cn2ccccc21.[Br-] (stereo unspecified) has a CD50 (Mus musculus [14]) of 53 mg/kg.

Br.CCNC(=N)N/N=C/c1ccc(-c2cn3ccccc3[n+]2C)cc1.[Br-] was tested, and the IC50 [16] was 0.4 µg/mL, the IC50 [18] was 0.5 µg/mL and the CD50 (Mus musculus [22]) was 0.1 mg/kg.

For Br.C[n+]1c(-c2ccc(/C=N/NC(=N)N3CCOCC3)cc2)cn2ccccc21.[Br-], the CD50 (Mus musculus [23]) was 0.4 mg/kg.

In the case of Br.Cn1cc[n+](C)c1/C=C/c1ccc(/C=N/NC2=NCCN2)cc1.[Br-], the CD50 (Mus musculus [6]) was 1.6 mg/kg.

Molecule Br.CCCC/N=C(/NCCCC)N/N=C/c1ccc(-c2cn3ccc(C)cc3[n+]2C)cc1.[Br-] has a CD50 (Mus musculus [24]) of 53 mg/kg.

Br.C[n+]1cccc(COc2ccc(/C=N/NC3=NCCCN3)cc2)c1.[Br-] was tested, and the IC50 [9] was greater than 10 µg/mL, the CD50 (Mus musculus [2]) was 53 mg/kg and the IC50 [10] was 3.7 µg/mL. It also gave a CD50 (Mus musculus [3]) of 0.8 mg/kg.

Molecule Br.Cc1ccc2n(c1)cc(-c1ccc(/C=N/NC(=N)N(C)C)cc1)[n+]2C.[Br-] has a CD50 (Mus musculus [13]) of 0.8 mg/kg.

For Cc1ccc(S(=O)(=O)O)cc1.Cc1ccc(S(=O)(=O)[O-])cc1.Cc1ccc2n(c1)cc(-c1ccc(/C=N/NC(=N)N3CCSC3)cc1)[n+]2C, the IC50 [16] was greater than 10 µg/mL, the CD50 (Mus musculus [25]) was 6.6 mg/kg and the IC50 [26] was 0.5 µg/mL.

Work on Br.Cc1ccc2n(c1)cc(COc1ccc(/C=N/NC3=NCCCN3)cc1)[n+]2C.[Br-] yielded a CD50 (Mus musculus [1]) of 0.8 mg/kg.

Molecule Br.CCNC(=N)N/N=C/c1ccc(-c2cn3cc(C)ccc3[n+]2C)cc1.[Br-] has a CD50 (Mus musculus [8]) of 0.4 mg/kg and a CD50 (Mus musculus [2]) of 26 mg/kg.

Br.Cc1ccn2cc(-c3ccc(/C=N/NC(=N)N4CCN(C)CC4)cc3)[n+](C)c2c1.[Br-] showed a CD50 (Mus musculus [24]) of 3.3 mg/kg.
